Measured values from publication PMC5198934 (Saudi Journal of Biological Sciences, 2015).
Converted amounts (≈) assume the structure as drawn.

What was measured:
[1] = ABTS radical scavenging assay; conditions: 10 min, absorbance at 734 nm, triplicate, mean ± SD
Summary of the method: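 ABTS•+ formed from 7 mM ABTS in water plus 2.45 mM potassium persulfate, kept dark at room temperature 12–16 h, then diluted in methanol to A734 0.70 ± 0.02 at 30 °C. Methanolic compound dilutions (20 µL) added to 180 µL radical, 10 min in dark, A734. Controls: methanol blank, ascorbic acid reference. Fresh radical each run. Triplicate. % scavenging versus blank gives IC50.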

[2] = DPPH radical scavenging assay; conditions: 30 min, absorbance at 517 nm, triplicate, mean ± SD
Summary of the method: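 DPPH dissolved in methanol (180 µL) mixed with 20 µL methanolic compound solutions at 0.1, 1, 10 and 100 μg/mL. Mixture shaken, held 30 min at room temperature in dark, A517. Controls: methanol blank, ascorbic acid positive. Triplicate. % scavenging = (A blank − A test)/A blank × 100; IC50 from concentration–scavenging plot.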

FRAP assay = conditions: for FRAP (10 μg/mL): absorbance at 593 nm, 30 min, triplicate
Summary of the method: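 Working reagent: 300 mM acetate buffer pH 3.6, 10 mM TPTZ in 40 mM HCl, and 20 mM FeCl3·6H2O, mixed 10:1:1 and warmed to 37 °C. Methanolic samples reacted 30 min. Ascorbic acid in water used as standard, methanol as blank. Fe²⁺–TPTZ complex read at 593 nm. Triplicate, mean reported.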

Caski cancer cell = assay: SRB anticancer assay, Caski cells; assay type: cell-based
Summary of the method: (§1)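 HeLa cells were grown in DMEM; CaSki and MDCK in RPMI-1640. All media had 10% FBS and 1% antibiotic–antimycotic, at 37 °C, 5% CO2. Cells seeded at 5×10^3/well overnight, triplicate, then given four concentrations for 48 h. Untreated cells served as control. SRB staining: ice-cold 70% acetone fixation, 0.4% SRB, Tris solubilisation, A540. IC50 from cancer lines, CC50 from MDCK, TI derived.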

Hela cancer cell = assay: SRB anticancer assay, Hela cells; assay type: cell-based, Human
Summary of the method: as §1

[3] = SRB cytotoxicity assay, MDCK cells; assay type: cell-based, canine; conditions: dog
Summary of the method: as §1

Row | IC50 ABTS [1] [µg/mL] | IC50 DPPH [2] [µg/mL] | IC50 (Caski cancer cell; Homo sapiens, Ca-Ski, 48 h, read-out: IC50 Caski) [µg/mL] | IC50 (Hela cancer cell; Homo sapiens, HeLa, 48 h, read-out: IC50 Hela) [µg/mL] | SMILES | FRAP absorption value (FRAP assay; Fe3+ reducing power) [nm] | FRAP (10 μg/mL) (FRAP assay) | TI (therapeutic index) (Caski cancer cell; CC50 MDCK / IC50 Caski) | TI (therapeutic index) (Hela cancer cell; CC50 MDCK / IC50 Hela) | CC50 at 48 h [3] [µg/mL]
1 | 4.760 ± 0.05 (≈ 27 µM) | 10.75 ± 0.66 (≈ 61 µM) |  |  | O=C1O[C@H]([C@@H](O)CO)C(O)=C1O [Ascorbic acid] | 2.140 | 2.140 ± 0.78 |  |  | 
2 | 86.29 ± 2.11 | 33.16 ± 1.60 | 5.64 ± 0.11 | 4.5 ± 0.08 | COc1ccc2cc3[n+](cc2c1OC)CCc1cc2c(cc1-3)OCO2 [Berberine] |  | 0.001 ± 0.66 | 20.17 | 25.29 | 113.8 ± 0.51
